# Reference: paper PMC3608840 (Journal of biomolecular screening, 2012)
# Legend:
# hPAP [1] = target: T1, hPAP (Homo sapiens, UniProt P15309); experiment: 5′-AMP hydrolysis; type: biochemical
# T1 sequence (P15309 33-386): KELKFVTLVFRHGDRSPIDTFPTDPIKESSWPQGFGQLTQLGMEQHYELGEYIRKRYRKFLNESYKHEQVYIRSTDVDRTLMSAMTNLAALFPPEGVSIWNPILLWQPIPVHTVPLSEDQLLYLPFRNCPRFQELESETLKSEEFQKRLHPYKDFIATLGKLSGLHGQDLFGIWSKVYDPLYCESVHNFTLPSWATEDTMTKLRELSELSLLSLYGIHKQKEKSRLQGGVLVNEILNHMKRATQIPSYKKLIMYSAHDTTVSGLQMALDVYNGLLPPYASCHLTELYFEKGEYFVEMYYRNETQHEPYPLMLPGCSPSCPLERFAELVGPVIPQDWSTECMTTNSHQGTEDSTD
# hPAP [2] = target: T1, hPAP; experiment: Fluorogenic; type: biochemical
# PTP = target: T2, PTP (Homo sapiens, UniProt P18031); experiment: Fluorogenic assay, Protein Tyrosine Phosphatase-1B; type: biochemical; conditions: data not shown
# T2 sequence (P18031 1-435): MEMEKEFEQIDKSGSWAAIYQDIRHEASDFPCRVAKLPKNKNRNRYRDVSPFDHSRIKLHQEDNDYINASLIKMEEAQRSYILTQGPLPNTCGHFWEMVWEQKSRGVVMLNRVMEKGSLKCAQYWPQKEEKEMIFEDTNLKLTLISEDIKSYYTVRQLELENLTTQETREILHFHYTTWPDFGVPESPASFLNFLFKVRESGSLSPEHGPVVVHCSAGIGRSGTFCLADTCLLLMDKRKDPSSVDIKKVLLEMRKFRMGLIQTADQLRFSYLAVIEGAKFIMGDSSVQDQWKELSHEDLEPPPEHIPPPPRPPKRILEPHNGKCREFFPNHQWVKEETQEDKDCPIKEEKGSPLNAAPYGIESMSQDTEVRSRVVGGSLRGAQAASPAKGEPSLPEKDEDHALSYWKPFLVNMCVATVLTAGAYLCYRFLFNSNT
# Summary of the method: (§1)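 Bovine ALP (5 pM final; 50 mM Tris-HCl pH 8.0) or potato acid phosphatase (1.5 nM final; 50 mM sodium acetate pH 5.3), each buffer with 0.01% Tween-20, or human PTP-1B. 12-point in-plate compound series, 15 min room-temperature preincubation with enzyme, then 100 μM DiFMUP final. Fluorescence (ex 340/em 450 nm) read each min for 3 min. Change normalized to enzyme and no-enzyme controls, sigmoidal dose-response fit.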
# pAP [3] = experiment: Fluorogenic; type: biochemical, potato
# Summary of the method: as §1
# transmembrane PAP = experiment: Cell-based calcium mobilization assay of AMP hydrolysis by transmembrane PAP; conditions: HEK293 cells expressing hA2B + Gαq-s5 + transmembrane PAP, 1 mM AMP
# A2B adenosine receptor = target: T3, A2B adenosine receptor (Homo sapiens, UniProt P29275); experiment: A2B receptor activation by adenosine in calcium mobilization assay; type: cell-based; conditions: BABPA 5 μM, pCPT-cAMP 100 μM; 1 mM adenosine as ligand
# T3 sequence (P29275 1-332): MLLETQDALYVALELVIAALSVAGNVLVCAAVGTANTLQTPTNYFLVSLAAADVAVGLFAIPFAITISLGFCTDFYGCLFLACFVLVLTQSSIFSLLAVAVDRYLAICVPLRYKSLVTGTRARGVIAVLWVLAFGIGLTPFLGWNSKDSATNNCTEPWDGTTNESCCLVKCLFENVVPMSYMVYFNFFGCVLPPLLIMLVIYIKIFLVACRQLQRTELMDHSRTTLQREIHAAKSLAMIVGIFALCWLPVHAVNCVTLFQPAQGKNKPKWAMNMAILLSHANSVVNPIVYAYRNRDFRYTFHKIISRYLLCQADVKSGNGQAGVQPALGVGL
# ALP [4] = experiment: 5′-AMP hydrolysis; type: biochemical, bovine; conditions: for ALP 5′-AMP Hydrolysis IC50: 100 μM AMP
# mPAP [5] = target: T4, mPAP (Mus musculus, UniProt Q8CE08); experiment: 5′-AMP hydrolysis; type: biochemical; conditions: for Normalized inhibition of mPAP, 5′-AMP hydrolysis (in words): compound at 100 μM
# T4 sequence (Q8CE08 32-381): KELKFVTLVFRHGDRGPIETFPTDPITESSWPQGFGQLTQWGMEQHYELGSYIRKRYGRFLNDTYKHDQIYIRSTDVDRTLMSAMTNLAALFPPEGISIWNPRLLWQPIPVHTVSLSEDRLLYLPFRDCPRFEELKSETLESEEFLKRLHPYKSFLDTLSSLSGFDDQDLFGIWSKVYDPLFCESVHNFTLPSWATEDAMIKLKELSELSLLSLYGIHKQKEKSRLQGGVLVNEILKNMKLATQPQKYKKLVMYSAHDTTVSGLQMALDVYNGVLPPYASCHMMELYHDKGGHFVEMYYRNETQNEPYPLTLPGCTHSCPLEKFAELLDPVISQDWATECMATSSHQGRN
# mPAP [6] = target: T4, mPAP; experiment: Fluorogenic; type: biochemical
# [7] = test system: equilibrative nucleoside transporter 1 (ENT1); conditions: cited from earlier work
# ALP [8] = experiment: Fluorogenic; type: biochemical, bovine; conditions: for ALP Fluorogenic Assay IC50: DiFMUP substrate, pH 8.0
# Summary of the method: as §1
# PAP [9] = conditions: cited from earlier work
# HEK293 cells = experiment: Cell killing in the cell-based calcium mobilization assay
# [10] = read-out: hPAP 5′-AMP Hydrolysis IC50, 400 μM AMP, pH 7.0
# [11] = read-out: hPAP Fluorogenic Assay IC50, DiFMUP substrate, pH 7.0
compound,measurement,setting,value
"Nc1ncnc2c1nc(Sc1ccc(Cl)cc1)n2C1OC2COP(=O)(O)O[C@H]2C1O (stereo in doubt) [compound 21, 8-(4-Chlorophenylthio)-cAMP sodium]",IC50,hPAP [1]; [10],5.66 µM
same,IC50,hPAP [2]; [11],39.8 µM
same,"Inhibition of PTP, fluorogenic substrate (in words)",PTP,Neither pCPT-cAMP nor pCPT-cGMP inhibited
same,"Inhibition of pAP, fluorogenic substrate (in words)",pAP [3],Neither pCPT-cAMP nor pCPT-cGMP inhibited
same,pAP Fluorogenic Assay IC50,"pAP [3]; DiFMUP substrate, pH 5.3",Inactive
same,Inhibition of hydrolysis of AMP to adenosine by transmembrane PAP (in words),transmembrane PAP,dose-dependently inhibited
same,Block of A2B receptor activation by adenosine (in words),A2B adenosine receptor,did not block
same,ALP 5′-AMP Hydrolysis IC50,ALP [4],Inactive
same,IC50,"mPAP [5]; read-out: mPAP 5′-AMP Hydrolysis IC50, 1 mM AMP, pH 7.0",20.2 µM
same,IC50,"mPAP [6]; read-out: mPAP Fluorogenic Assay IC50, DiFMUP substrate, pH 7.0",35.5 µM
same,Block of ENT1 (in words),[7],blocked
same,"Inhibition of ALP, fluorogenic substrate (in words)",ALP [8],Neither pCPT-cAMP nor pCPT-cGMP inhibited
same,ALP Fluorogenic Assay IC50,ALP [8],Inactive
"O=P(O)(O)C(NCc1ccccc1)c1ccccc1 (stereo not drawn) [BABPA, α-Benzylaminobenzylphosphonic acid]",IC50,"hPAP [2]; read-out: IC50 hPAP, fluorogenic assay, positive control, DiFMUP substrate",0.00497 µM
same,Inhibition of PAP (potency in words),PAP [9],low nanomolar range
same,Inhibition of hydrolysis of AMP to adenosine by transmembrane PAP (in words),transmembrane PAP,dose-dependently inhibited
same,Block of A2B receptor activation by adenosine (in words),A2B adenosine receptor,did not block
same,IC50,"mPAP [6]; read-out: IC50 mPAP, fluorogenic assay, positive control, DiFMUP substrate",0.0206 µM
"CCCOc1ccc2ccccc2c1/C=C/c1nc(O)c([N+](=O)[O-])c(=O)[nH]1 [Compound 49, 6-hydroxy-5-nitro-2-[(E)-2-(2-propoxy-naphthalen-1-yl)-vinyl]-3H-pyrimidin-4-one]",IC50,hPAP [1],2.9 µM
same,"Inhibition of ALP, 5′-AMP hydrolysis (in words)",ALP [4]; compound at 100 μM,did not inhibit
same,IC50,mPAP [5],42.9 µM
O=C([O-])[C@H](O)[C@@H](O)C(=O)[O-].[Na+].[Na+] [L-(+)-tartrate],"Inhibition of hPAP, 5′-AMP hydrolysis (in words)",hPAP [1]; 10 mM,inhibited
same,"Inhibition of ALP, 5′-AMP hydrolysis (in words)",ALP [4]; 10 mM,did not inhibit
same,"Inhibition of mPAP, 5′-AMP hydrolysis (in words)",mPAP [5]; 10 mM,inhibited
"O=C(O)c1nn(Cc2ccc(Cl)cc2Cl)c2ccccc12 [compound 9, Lonidamine]",IC50,hPAP [1],15.5 µM
same,Cell killing (in words),HEK293 cells,killed the cells
same,IC50,hPAP [2],50.1 µM
same,pAP Fluorogenic Assay IC50,"pAP [3]; DiFMUP substrate, pH 5.3",Inactive
same,ALP 5′-AMP Hydrolysis IC50,ALP [4],Inactive
same,IC50,mPAP [5],31.1 µM
same,mPAP Fluorogenic Assay IC50,"mPAP [6]; DiFMUP substrate, pH 7.0",Inactive
same,ALP Fluorogenic Assay IC50,ALP [8],Inactive
"COc1ccc2c(c1)c(CC(=O)O)c(C)n2Cc1ccc(Cl)cc1 [compound 17, 1-(4-Chlorobenzyl)-5-methoxy-2-methylindole-3-acetic acid]",IC50,hPAP [1]; [10],46.3 µM
same,IC50,hPAP [2]; [11],39.8 µM
same,pAP Fluorogenic Assay IC50,"pAP [3]; DiFMUP substrate, pH 5.3",Inactive
same,ALP 5′-AMP Hydrolysis IC50,ALP [4],Inactive
same,mPAP 5′-AMP Hydrolysis IC50,"mPAP [5]; 1 mM AMP, pH 7.0",Inactive
same,"Normalized inhibition of mPAP, 5′-AMP hydrolysis (in words)",mPAP [5],did not inhibit
same,mPAP Fluorogenic Assay IC50,"mPAP [6]; DiFMUP substrate, pH 7.0",Inactive
same,ALP Fluorogenic Assay IC50,ALP [8],Inactive
"Clc1ccc(C(c2ccc(Cl)cc2)n2cc[n+](CC(OCc3ccc(Cl)cc3Cl)c3ccc(Cl)cc3Cl)c2)cc1 (stereo not drawn) [compound 29, Calmidazolium chloride]",IC50,hPAP [1],1.48 µM
same,Cell killing (in words),HEK293 cells,killed the cells
same,IC50,hPAP [2],44.7 µM
same,pAP Fluorogenic Assay IC50,"pAP [3]; DiFMUP substrate, pH 5.3",Inactive
same,ALP 5′-AMP Hydrolysis IC50,ALP [4],Inactive
same,IC50,mPAP [5],11.6 µM
same,IC50,mPAP [6],39.8 µM
same,ALP Fluorogenic Assay IC50,ALP [8],Inactive
"O=c1c(O)c(-c2ccc(O)c(O)c2)oc2cc(O)cc(O)c12 [compound 70, Quercetin]",hPAP 5′-AMP Hydrolysis IC50,"hPAP [1]; 400 μM AMP, pH 7.0",Inactive
same,IC50,hPAP [2],31.6 µM
same,pAP Fluorogenic Assay IC50,"pAP [3]; DiFMUP substrate, pH 5.3",Inactive
same,ALP 5′-AMP Hydrolysis IC50,ALP [4],Inactive
same,mPAP 5′-AMP Hydrolysis IC50,"mPAP [5]; 1 mM AMP, pH 7.0",Inactive
same,"Normalized inhibition of mPAP, 5′-AMP hydrolysis (in words)",mPAP [5],did not inhibit
same,mPAP Fluorogenic Assay IC50,"mPAP [6]; DiFMUP substrate, pH 7.0",Inactive
same,ALP Fluorogenic Assay IC50,ALP [8],Inactive
"CCn1cc(C(=O)O)c(=O)c2ccc(C)nc21 [compound 77, Nalidixic acid sodium]",IC50,hPAP [1],20.5 µM
same,IC50,hPAP [2],28.2 µM
same,pAP Fluorogenic Assay IC50,"pAP [3]; DiFMUP substrate, pH 5.3",Inactive
same,ALP 5′-AMP Hydrolysis IC50,ALP [4],Inactive
same,IC50,mPAP [5],20.6 µM
same,IC50,mPAP [6],2.8 µM
same,ALP Fluorogenic Assay IC50,ALP [8],Inactive
"CCCCCCC(C)(C)c1ccc([C@@H]2C[C@H](O)CC[C@H]2CCCO)c(O)c1 [compound 96, CP-55940]",hPAP 5′-AMP Hydrolysis IC50,"hPAP [1]; 400 μM AMP, pH 7.0",Inactive
same,IC50,hPAP [2],31.6 µM
same,IC50,"pAP [3]; read-out: pAP Fluorogenic Assay IC50, DiFMUP substrate, pH 5.3",39.8 µM
same,ALP 5′-AMP Hydrolysis IC50,ALP [4],Inactive
same,mPAP 5′-AMP Hydrolysis IC50,"mPAP [5]; 1 mM AMP, pH 7.0",Inactive
same,"Normalized inhibition of mPAP, 5′-AMP hydrolysis (in words)",mPAP [5],did not inhibit
same,IC50,mPAP [6],15.8 µM
same,ALP Fluorogenic Assay IC50,ALP [8],Inactive
"O=c1c(O)c(-c2cc(O)c(O)c(O)c2)oc2cc(O)cc(O)c12 [compound 97, Myricetin]",IC50,hPAP [1],26.5 µM
same,IC50,hPAP [2],44.7 µM
same,pAP Fluorogenic Assay IC50,"pAP [3]; DiFMUP substrate, pH 5.3",Inactive
same,ALP 5′-AMP Hydrolysis IC50,ALP [4],Inactive
same,ALP Fluorogenic Assay IC50,ALP [8],Inactive
"Nc1nc2c(nc(Sc3ccc(Cl)cc3)n2[C@@H]2O[C@@H]3COP(=O)(O)O[C@H]3[C@H]2O)c(=O)[nH]1 [pCPT-cGMP, 8-(4-chlorophenylthio) cGMP]",Inhibition of human secretory PAP in vitro using AMP as substrate (in words),hPAP [1]; pH 7.0,inhibited
same,IC50,"hPAP [2]; read-out: IC50 human secretory PAP, fluorogenic substrate",31.1 µM
same,"Inhibition of PTP, fluorogenic substrate (in words)",PTP,Neither pCPT-cAMP nor pCPT-cGMP inhibited
same,"Inhibition of pAP, fluorogenic substrate (in words)",pAP [3],Neither pCPT-cAMP nor pCPT-cGMP inhibited
same,Inhibition of hydrolysis of AMP to adenosine by transmembrane PAP (in words),transmembrane PAP,inhibited
same,Inhibition of mouse secretory PAP in vitro using AMP as substrate (in words),mPAP [5]; pH 7.0,inhibited
same,IC50,"mPAP [6]; read-out: IC50 mouse secretory PAP, fluorogenic substrate",49.7 µM
same,"Inhibition of ALP, fluorogenic substrate (in words)",ALP [8],Neither pCPT-cAMP nor pCPT-cGMP inhibited
